Reference: ChEMBL document CHEMBL1122886, “Nucleoside conjugates. 6. Synthesis and comparison of antitumor activity of 1-beta-D-arabinofuranosylcytosine conjugates of corticosteroids and selected lipophilic alcohols” (1985)

How the values were obtained:
L1210 [1] = assay: Percent hydrolysis by phosphodiesterase I at 24-h incubation after 30-minutes incubation.; format: functional, Mus musculus
L1210 [2] = assay: In vitro cytotoxicity with cleavage by phosphodiesterase-I concentration for 50% loss of viability was determined at 72 hours.; format: functional; details: Mus musculus, L1210, 72 h; read-out: ED50 (the source's name)
Mus musculus [3] = species: Mus musculus; assay: Percent increase in life span in mice bearing lymphoid leukemia, treatment schedule is 1-5 qd.; format: functional
In short: (§1)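 C3D2F1/J mice (C3H/HEJ female × DBA/2J male), groups of six, av wt 25 g, inoculated ip with 1 × 10^6 L1210 cells. Daily ip treatment (qd 1-5 or qd 1-9) started 24 h after inoculation, over a wide dose range. Mice observed daily until death or 45 days. ILS = (T/C − 1) × 100. Active range is doses giving ILS ≥25%; optimum dose gives the greatest ILS.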

Mus musculus [4] = species: Mus musculus; assay: Number of animals survived after 30-days in mice bearing lymphoid leukemia, treatment schedule is 1-5 qd.; format: functional; in short: as §1
Mus musculus [5] = species: Mus musculus; assay: Dose producing greatest increase in life span of mice bearing lymphoid leukemia, treatment schedule is 1-5 qd.; format: functional; in short: as §1
Mus musculus [6] = species: Mus musculus; assay: Weight change observed on day 8 in mice bearing lymphoid leukemia, treatment schedule is 1-5 qd.; format: functional
In short: (§2)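 C3D2F1/J mice (C3H/HEJ female × DBA/2J male), groups of six, average weight 25 g, were inoculated ip with 1 × 10^6 L1210 cells. Ip treatment began 24 h after inoculation, daily on days 1-5 or 1-9, over a wide dose range. Mice were observed daily until death or 45 days. Body-weight change was recorded, and ILS was calculated as (T/C − 1) × 100.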

Mus musculus [7] = assay: Dose producing greatest increase in life span >/=25% in mice bearing lymphoid leukemia, treatment schedule is 1-5 qd; 20-60 [mg(umol)/kg] /day; format: functional; in short: as §1
Mus musculus [8] = assay: Dose producing greatest increase in life span >/=25% in mice bearing lymphoid leukemia, treatment schedule is 1-5 qd; 40-60 [mg(umol)/kg] /day; format: functional; in short: as §1
Mus musculus [9] = assay: In Vivo Antitumor activity against intraperitoneally inoculated L1210 Lymphoid leukemic mice. Number of animals survived after 30-days. Treatment schedule is 1-9 qd.; format: functional; in short: as §1
Mus musculus [10] = assay: In Vivo Antitumor activity against intraperitoneally inoculated L1210 Lymphoid leukemic mice. Percent increase in life span. Treatment schedule is 1-9 qd.; format: functional; in short: as §1
Mus musculus [11] = assay: Dose producing greatest increase in life span >/=25% in mice bearing lymphoid leukemia, treatment schedule is 1-9 qd; 40-80 [mg(umol)/kg] /day; format: functional; in short: as §1
Mus musculus [12] = assay: In vivo antitumor activity against intraperitoneally inoculated L1210 Lymphoid leukemic mice (Dose producing greatest increase in life span, treatment schedule is 1- 9 qd); format: functional; in short: as §1
Mus musculus [13] = assay: Dose producing greatest increase in life span >/=25% in mice bearing lymphoid leukemia, treatment schedule is 1-5 qd; 20-80 [mg(umol)/kg] /day; format: functional; in short: as §1
Mus musculus [14] = assay: In vivo antitumor activity against intraperitoneally inoculated L1210 lymphoid leukemic mice (Weight change observed on day 8.Treatment schedule is 1-9 qd); format: functional; in short: as §2
Mus musculus [15] = species: Mus musculus; assay: Number of animals survived after 30-days in mice bearing lymphoid leukemia, treatment schedule is 1-9 qd.; format: functional; in short: as §1
Mus musculus [16] = species: Mus musculus; assay: Percent increase in life span in mice bearing lymphoid leukemia, treatment schedule is 1-9 qd.; format: functional; in short: as §1
Mus musculus [17] = assay: Dose producing greatest increase in life span >/=25% in mice bearing lymphoid leukemia, treatment schedule is 1-9 qd; 5-20 [mg(umol)/kg] /day; format: functional; in short: as §1
Mus musculus [18] = assay: Dose producing greatest increase in life span >/=25% in mice bearing lymphoid leukemia, treatment schedule is 1-5 qd; 5-80 [mg(umol)/kg] /day; format: functional; in short: as §1

CCCCCCCCCCCCCCCCOP(=O)(O)OC[C@H]1O[C@@H](n2ccc(N)nc2=O)[C@@H](O)[C@@H]1O
Hydrolysis (L1210 [1]): 0% | EC50 (L1210 [2]): 16500 nM | ILS (Mus musculus [3]): -22% | No. of survivors (Mus musculus [4]): 0 | Optimal dose (Mus musculus [5]): 20 mg/kg/day | Weight change (Mus musculus [6]): -4.75 g mouse-1 on day 8

CC12CCC(=O)C=C1CCC1C2C(O)CC2(C)C1CC[C@]2(O)C(=O)COP(=O)(O)OP(=O)(O)OC[C@H]1OC(n2ccc(N)nc2=O)[C@@H](O)[C@@H]1O (stereo partly drawn)
ILS (Mus musculus [3]): 86%

CC12CC(O)C3C4C=CC(=O)C=C4CCC3C1CC[C@]2(O)C(=O)COP(=O)(O)OP(=O)(O)OC[C@H]1OC(n2ccc(N)nc2=O)[C@@H](O)[C@@H]1O (stereo partly drawn)
ILS (Mus musculus [3]): 116%

Nc1ccn(C2O[C@H](COP(=O)(O)OCCCl)[C@@H](O)[C@@H]2O)c(=O)n1 (stereo partly drawn)
Hydrolysis (L1210 [1]): 2% | EC50 (L1210 [2]): 3130 nM

CCCCCCCCCCCCCCCCOP(=O)(O)OP(=O)(O)OC[C@H]1OC(n2ccc(N)nc2=O)[C@@H](O)[C@@H]1O (stereo partly drawn)
Hydrolysis (L1210 [1]): 80% | EC50 (L1210 [2]): 4300 nM | ILS (Mus musculus [3]): 38% | 30 day survivors (Mus musculus [4]): 0 | Optimal dose (Mus musculus [5]): 40 mg/kg/day | Active dose range (Mus musculus [7]): 20 mg/kg/day | Weight change (Mus musculus [6]): 2.92 g mouse-1 on day 8

CC12CCC(=O)C=C1CCC1C2C(=O)CC2(C)C1CC[C@]2(O)C(=O)COP(=O)(O)OP(=O)(O)OC[C@H]1OC(n2ccc(N)nc2=O)[C@@H](O)[C@@H]1O (stereo partly drawn)
Hydrolysis (L1210 [1]): 100% | EC50 (L1210 [2]): 80 nM | ILS (Mus musculus [3]): 36% | 30 day survivors (Mus musculus [4]): 0 | Optimal dose (Mus musculus [5]): 40 mg/kg/day | Active dose range (Mus musculus [8]): 40 mg/kg/day | Weight change (Mus musculus [6]): -0.78 g mouse-1 on day 8

CC12CCC(=O)C=C1CCC1C2CCC2(C)C1CC[C@@H]2C(=O)COP(=O)(O)OP(=O)(O)OC[C@H]1OC(n2ccc(N)nc2=O)[C@@H](O)[C@@H]1O (stereo partly drawn)
Hydrolysis (L1210 [1]): 100% | EC50 (L1210 [2]): 160 nM | ILS (Mus musculus [3]): 22% | 30 day survivors (Mus musculus [4]): 0 | Optimal dose (Mus musculus [5]): 20 mg/kg/day | Weight change (Mus musculus [6]): -3.73 g mouse-1 on day 8

CC12CCC(=O)C=C1CCC1C2C(O)CC2(C)C1CC[C@@H]2C(=O)COP(=O)(O)OP(=O)(O)OC[C@H]1OC(n2ccc(N)nc2=O)[C@@H](O)[C@@H]1O (stereo partly drawn)
Hydrolysis (L1210 [1]): 100% | EC50 (L1210 [2]): 90 nM | 30 day survivors (Mus musculus [9]): 2 | ILS (Mus musculus [3]): 95% | ILS (Mus musculus [10]): 152% | 30 day survivors (Mus musculus [4]): 0 | Active dose range (Mus musculus [11]): 40 mg/kg/day | Optimal dose (Mus musculus [5]): 60 mg/kg/day | Optimal dose (Mus musculus [12]): 80 mg/kg/day | Active dose range (Mus musculus [13]): 20 mg/kg/day | Weight change (Mus musculus [14]): -1.95 g mouse-1 on day 8 | Weight change (Mus musculus [6]): -0.45 g mouse-1 on day 8

CC12CCC(=O)C=C1CCC1C2CCC2(C)C1CC[C@]2(O)C(=O)COP(=O)(O)OP(=O)(O)OC[C@H]1OC(n2ccc(N)nc2=O)[C@@H](O)[C@@H]1O (stereo partly drawn)
Hydrolysis (L1210 [1]): 100% | EC50 (L1210 [2]): 20 nM | ILS (Mus musculus [3]): 33% | 30 day survivors (Mus musculus [4]): 0 | Optimal dose (Mus musculus [5]): 60 mg/kg/day | Active dose range (Mus musculus [7]): 20 mg/kg/day | Weight change (Mus musculus [6]): -2.15 g mouse-1 on day 8

C[C@]12C[C@H](O)[C@H]3[C@@H](CCC4=CC(=O)CC[C@@]43C)[C@@H]1CC[C@@H]2C(=O)COP(=O)(O)O.Nc1ccn([C@@H]2O[C@H](COP(=O)(O)O)[C@@H](O)[C@@H]2O)c(=O)n1
EC50 (L1210 [2]): 80 nM

Nc1ccn([C@@H]2O[C@H](COP(=O)(O)O)[C@@H](O)[C@H]2O)c(=O)n1
EC50 (L1210 [2]): 50 nM

Nc1ccn([C@@H]2O[C@H](CO)[C@@H](O)[C@@H]2O)c(=O)n1 [CYTARABINE]
EC50 (L1210 [2]): 190 nM | 30 day survivors (Mus musculus [15]): 1 | ILS (Mus musculus [3]): 63% | ILS (Mus musculus [16]): 138% | 30 day survivors (Mus musculus [4]): 1 | Active dose range (Mus musculus [17]): 5 mg/kg/day | Optimal dose (Mus musculus [5]): 9.2 mg/kg/day | Optimal dose (Mus musculus [12]): 9.2 mg/kg/day | Active dose range (Mus musculus [18]): 5 mg/kg/day | Weight change (Mus musculus [14]): -4.56 g mouse-1 on day 8 | Weight change (Mus musculus [6]): -2.66 g mouse-1 on day 8

Nc1ccn(C2O[C@H](COP(=O)(O)OP(=O)(O)OCC3CCCCC3)[C@@H](O)[C@@H]2O)c(=O)n1 (stereo partly drawn)
Hydrolysis (L1210 [1]): 80% | EC50 (L1210 [2]): 5600 nM

Nc1ccn([C@@H]2O[C@H](COP(=O)(O)OCCC34CC5CC(CC(C5)C3)C4)[C@@H](O)[C@@H]2O)c(=O)n1
Hydrolysis (L1210 [1]): 25% | EC50 (L1210 [2]): 310 nM | ILS (Mus musculus [3]): 18% | 30 day survivors (Mus musculus [4]): 0 | Optimal dose (Mus musculus [5]): 40 mg/kg/day | Weight change (Mus musculus [6]): 0.87 g mouse-1 on day 8

Nc1ccn(C2O[C@H](COP(=O)(O)OCC34CC5CC(CC(C5)C3)C4)[C@@H](O)[C@@H]2O)c(=O)n1 (stereo partly drawn)
Hydrolysis (L1210 [1]): 9% | EC50 (L1210 [2]): 1250 nM

Nc1ccn(C2O[C@H](COP(=O)(O)OCC3CCCCC3)[C@@H](O)[C@@H]2O)c(=O)n1 (stereo partly drawn)
Hydrolysis (L1210 [1]): 0% | EC50 (L1210 [2]): 7000 nM | ILS (Mus musculus [3]): -5% | 30 day survivors (Mus musculus [4]): 0 | Optimal dose (Mus musculus [5]): 40 mg/kg/day | Weight change (Mus musculus [6]): -0.67 g mouse-1 on day 8
